The results in this text go back to ChEMBL document CHEMBL3232963, “Discovery of a potent and selective α3β4 nicotinic acetylcholine receptor antagonist from an α-conotoxin synthetic combinatorial library” (J Med Chem, 2014).

In this assay the target is Neuronal acetylcholine receptor; alpha3/beta4 (Rattus norvegicus) (UniProt P04757+P12392). Description: Antagonist activity at rat alpha3beta4 nAChR expressed in HEK293 cells assessed as inhibition of epibatadine-induced effect at 10 uM after 30 mins by fluorescent membrane potential assay relative to mecamylamine. The assay is classed as cell-based. In a few lines:
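Rat α3β4 nAChR stably expressed in HEK293 cells; crude, SPE-desalted individual peptides tested at 10 μM in HBSS with membrane potential blue dye, 30 min at 37 °C. Fluorescence change read after epibatidine (0.1 μM). Percent inhibition set against 10 μM mecamylamine taken as 100%.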
Regarding `CCCC[C@@H]1NC(=O)[C@H](CC)NC(=O)[C@H]([C@H](C)CC)NC(=O)[C@@H]2CSSC[C@H](NC(=O)CN)C(=O)N[C@@H](CSSC[C@@H](C(=O)O)NC(=O)[C@@H]3CCCN3C1=O)C(=O)N[C@@H](CO)C(=O)N[C@@H](CCCC)C(=O)N1CCC[C@H]1C(=O)N1CCC[C@H]1C(=O)N2`, the inhibition came out at 31.3%.
As for `CCCC[C@@H]1NC(=O)[C@H](CC)NC(=O)[C@H]([C@H](C)CC)NC(=O)[C@@H]2CSSC[C@H](NC(=O)CN)C(=O)N[C@@H](CSSC[C@@H](C(=O)O)NC(=O)[C@@H]3CCCN3C1=O)C(=O)N[C@@H](CO)C(=O)N[C@@H](CCCC)C(=O)N1CCC[C@H]1C(=O)N[C@@H](CC)C(=O)N2`, the inhibition worked out at 42.9%.
Consider `CCCC[C@@H]1NC(=O)[C@H](CC)NC(=O)[C@H]([C@H](C)CC)NC(=O)[C@@H]2CSSC[C@H](NC(=O)CN)C(=O)N[C@@H](CSSC[C@@H](C(=O)O)NC(=O)[C@@H]3CCCN3C1=O)C(=O)N[C@@H](CO)C(=O)N[C@@H](Cc1cnc[nH]1)C(=O)N1CCC[C@H]1C(=O)N1CCC[C@H]1C(=O)N2`, for which the inhibition stood at 38.1%.
As for `CCCC[C@@H]1NC(=O)[C@H](CC)NC(=O)[C@H]([C@H](C)CC)NC(=O)[C@@H]2CSSC[C@H](NC(=O)CN)C(=O)N[C@@H](CSSC[C@@H](C(=O)O)NC(=O)[C@@H]3CCCN3C1=O)C(=O)N[C@@H](CO)C(=O)N[C@@H](Cc1cnc[nH]1)C(=O)N1CCC[C@H]1C(=O)N[C@@H](CC)C(=O)N2`, the figure is 36.2%; as for `CCCC[C@@H]1NC(=O)[C@H](CC2C=Nc3ccccc32)NC(=O)[C@H]([C@H](C)CC)NC(=O)[C@@H]2CSSC[C@H](NC(=O)CN)C(=O)N[C@@H](CSSC[C@@H](C(=O)O)NC(=O)[C@@H]3CCCN3C1=O)C(=O)N[C@@H](CO)C(=O)N[C@@H](CCCC)C(=O)N1CCC[C@H]1C(=O)N[C@@H](CC)C(=O)N2` (stereo partly specified), 51.4%.
The result for `CCCC[C@@H]1NC(=O)[C@H](CC2C=Nc3ccccc32)NC(=O)[C@H]([C@H](C)CC)NC(=O)[C@@H]2CSSC[C@H](NC(=O)CN)C(=O)N[C@@H](CSSC[C@@H](C(=O)O)NC(=O)[C@@H]3CCCN3C1=O)C(=O)N[C@@H](CO)C(=O)N[C@@H](Cc1cnc[nH]1)C(=O)N1CCC[C@H]1C(=O)N[C@@H](CC)C(=O)N2` (stereo partly specified) reads 15.4%; that for `CCCC[C@@H]1NC(=O)[C@H](CO)NC(=O)[C@@H]2CSSC[C@@H](C(=O)O)NC(=O)[C@@H]3CCCN3C(=O)[C@H](CCC)NC(=O)[C@H](CC)NC(=O)[C@H]([C@H](C)CC)NC(=O)[C@H](CSSC[C@H](NC(=O)CN)C(=O)N2)NC(=O)[C@@H]2CCCN2C(=O)[C@@H]2CCCN2C1=O`, 45.7%; that for `CCCC[C@@H]1NC(=O)[C@H](CO)NC(=O)[C@@H]2CSSC[C@@H](C(=O)O)NC(=O)[C@@H]3CCCN3C(=O)[C@H](CCC)NC(=O)[C@H](CC)NC(=O)[C@H]([C@H](C)CC)NC(=O)[C@H](CSSC[C@H](NC(=O)CN)C(=O)N2)NC(=O)[C@H](CC)NC(=O)[C@@H]2CCCN2C1=O`, 19.2%.
As for `CCCC[C@@H]1NC(=O)[C@H](CO)NC(=O)[C@@H]2CSSC[C@@H](C(=O)O)NC(=O)[C@@H]3CCCN3C(=O)[C@H](CCC)NC(=O)[C@H](Cc3c[nH]c4ccccc34)NC(=O)[C@H]([C@H](C)CC)NC(=O)[C@H](CSSC[C@H](NC(=O)CN)C(=O)N2)NC(=O)[C@@H]2CCCN2C(=O)[C@@H]2CCCN2C1=O`, the inhibition is 38.9%.
As to `CCCC[C@@H]1NC(=O)[C@H](CO)NC(=O)[C@@H]2CSSC[C@@H](C(=O)O)NC(=O)[C@@H]3CCCN3C(=O)[C@H](CCC)NC(=O)[C@H](Cc3c[nH]c4ccccc34)NC(=O)[C@H]([C@H](C)CC)NC(=O)[C@H](CSSC[C@H](NC(=O)CN)C(=O)N2)NC(=O)[C@H](CC)NC(=O)[C@@H]2CCCN2C1=O`, the inhibition amounted to 44.8%.
Consider `CCCC[C@@H]1NC(=O)[C@H](CO)NC(=O)[C@@H]2CSSC[C@@H](C(=O)O)NC(=O)[C@H](Cc3ccc(O)cc3)NC(=O)[C@H](CCC)NC(=O)[C@H](CC)NC(=O)[C@H]([C@H](C)CC)NC(=O)[C@H](CSSC[C@H](NC(=O)CN)C(=O)N2)NC(=O)[C@@H]2CCCN2C(=O)[C@@H]2CCCN2C1=O`, for which the inhibition turned out to be 50.9%.
The result for `CCCC[C@@H]1NC(=O)[C@H](CO)NC(=O)[C@@H]2CSSC[C@@H](C(=O)O)NC(=O)[C@H](Cc3ccc(O)cc3)NC(=O)[C@H](CCC)NC(=O)[C@H](CC)NC(=O)[C@H]([C@H](C)CC)NC(=O)[C@H](CSSC[C@H](NC(=O)CN)C(=O)N2)NC(=O)[C@H](CC)NC(=O)[C@@H]2CCCN2C1=O` reads 59.4%.
As for `CCCC[C@@H]1NC(=O)[C@H](CO)NC(=O)[C@@H]2CSSC[C@@H](C(=O)O)NC(=O)[C@H](Cc3ccc(O)cc3)NC(=O)[C@H](CCC)NC(=O)[C@H](Cc3c[nH]c4ccccc34)NC(=O)[C@H]([C@H](C)CC)NC(=O)[C@H](CSSC[C@H](NC(=O)CN)C(=O)N2)NC(=O)[C@@H]2CCCN2C(=O)[C@@H]2CCCN2C1=O`, the figure is 58.3%; as for `CCCC[C@@H]1NC(=O)[C@H](CO)NC(=O)[C@@H]2CSSC[C@@H](C(=O)O)NC(=O)[C@H](Cc3ccc(O)cc3)NC(=O)[C@H](CCC)NC(=O)[C@H](Cc3c[nH]c4ccccc34)NC(=O)[C@H]([C@H](C)CC)NC(=O)[C@H](CSSC[C@H](NC(=O)CN)C(=O)N2)NC(=O)[C@H](CC)NC(=O)[C@@H]2CCCN2C1=O`, 61.9%; as for `CCCC[C@@H]1NC(=O)[C@H](Cc2c[nH]c3ccccc23)NC(=O)[C@H]([C@H](C)CC)NC(=O)[C@@H]2CSSC[C@H](NC(=O)CN)C(=O)N[C@@H](CSSC[C@@H](C(=O)O)NC(=O)[C@@H]3CCCN3C1=O)C(=O)N[C@@H](CO)C(=O)N[C@@H](CCCC)C(=O)N1CCC[C@H]1C(=O)N1CCC[C@H]1C(=O)N2`, 6.3%.
As for `CCCC[C@@H]1NC(=O)[C@H](Cc2c[nH]c3ccccc23)NC(=O)[C@H]([C@H](C)CC)NC(=O)[C@@H]2CSSC[C@H](NC(=O)CN)C(=O)N[C@@H](CSSC[C@@H](C(=O)O)NC(=O)[C@@H]3CCCN3C1=O)C(=O)N[C@@H](CO)C(=O)N[C@@H](Cc1cnc[nH]1)C(=O)N1CCC[C@H]1C(=O)N1CCC[C@H]1C(=O)N2`, the inhibition is 10.1%.
`CCCC[C@@H]1NC(=O)[C@H](Cc2c[nH]c3ccccc23)NC(=O)[C@H]([C@H](C)CC)NC(=O)[C@@H]2CSSC[C@H](NC(=O)CN)C(=O)N[C@@H](CSSC[C@@H](C(=O)O)NC(=O)[C@H](Cc3ccc(O)cc3)NC1=O)C(=O)N[C@@H](CO)C(=O)N[C@@H](CCCC)C(=O)N1CCC[C@H]1C(=O)N1CCC[C@H]1C(=O)N2`: the inhibition worked out at 51.8%.
Regarding `CCCC[C@@H]1NC(=O)[C@H](Cc2c[nH]c3ccccc23)NC(=O)[C@H]([C@H](C)CC)NC(=O)[C@@H]2CSSC[C@H](NC(=O)CN)C(=O)N[C@@H](CSSC[C@@H](C(=O)O)NC(=O)[C@H](Cc3ccc(O)cc3)NC1=O)C(=O)N[C@@H](CO)C(=O)N[C@@H](Cc1cnc[nH]1)C(=O)N1CCC[C@H]1C(=O)N1CCC[C@H]1C(=O)N2`, the inhibition is 43.9%.
The result for `CCCC[C@@H]1NC(=O)[C@H](Cc2c[nH]c3ccccc23)NC(=O)[C@H]([C@H](C)CC)NC(=O)[C@@H]2CSSC[C@H](NC(=O)CN)C(=O)N[C@@H](CSSC[C@@H](C(=O)O)NC(=O)[C@H](Cc3ccc(O)cc3)NC1=O)C(=O)N[C@@H](CO)C(=O)N[C@@H](Cc1cnc[nH]1)C(=O)N1CCC[C@H]1C(=O)N[C@@H](CC)C(=O)N2` reads 55.7%.
The result for `CCC[C@@H]1NC(=O)[C@H](CC)NC(=O)[C@H]([C@H](C)CC)NC(=O)[C@@H]2CSSC[C@H](NC(=O)CN)C(=O)N[C@@H](CSSC[C@@H](C(=O)O)NC(=O)[C@@H]3CCCN3C1=O)C(=O)N[C@@H](CO)C(=O)N[C@@H](Cc1cnc[nH]1)C(=O)N1CCC[C@H]1C(=O)N1CCC[C@H]1C(=O)N2` reads 45.1%; that for `CCC[C@@H]1NC(=O)[C@H](CC)NC(=O)[C@H]([C@H](C)CC)NC(=O)[C@@H]2CSSC[C@H](NC(=O)CN)C(=O)N[C@@H](CSSC[C@@H](C(=O)O)NC(=O)[C@@H]3CCCN3C1=O)C(=O)N[C@@H](CO)C(=O)N[C@@H](Cc1cnc[nH]1)C(=O)N1CCC[C@H]1C(=O)N[C@@H](CC)C(=O)N2`, 41.2%; that for `CCC[C@@H]1NC(=O)[C@H](CC)NC(=O)[C@H]([C@H](C)CC)NC(=O)[C@@H]2CSSC[C@H](NC(=O)CN)C(=O)N[C@@H](CSSC[C@@H](C(=O)O)NC(=O)[C@H](Cc3ccc(O)cc3)NC1=O)C(=O)N[C@@H](CO)C(=O)N[C@@H](Cc1cnc[nH]1)C(=O)N1CCC[C@H]1C(=O)N1CCC[C@H]1C(=O)N2`, 62.3%.
In the case of `CCC[C@@H]1NC(=O)[C@H](Cc2c[nH]c3ccccc23)NC(=O)[C@H]([C@H](C)CC)NC(=O)[C@@H]2CSSC[C@H](NC(=O)CN)C(=O)N[C@@H](CSSC[C@@H](C(=O)O)NC(=O)[C@@H]3CCCN3C1=O)C(=O)N[C@@H](CO)C(=O)N[C@@H](Cc1cnc[nH]1)C(=O)N1CCC[C@H]1C(=O)N1CCC[C@H]1C(=O)N2`, the inhibition came to 44.8%.
`CCC[C@@H]1NC(=O)[C@H](Cc2c[nH]c3ccccc23)NC(=O)[C@H]([C@H](C)CC)NC(=O)[C@@H]2CSSC[C@H](NC(=O)CN)C(=O)N[C@@H](CSSC[C@@H](C(=O)O)NC(=O)[C@@H]3CCCN3C1=O)C(=O)N[C@@H](CO)C(=O)N[C@@H](Cc1cnc[nH]1)C(=O)N1CCC[C@H]1C(=O)N[C@@H](CC)C(=O)N2`: the inhibition was determined as 38.7%.
As for `CCC[C@@H]1NC(=O)[C@H](Cc2c[nH]c3ccccc23)NC(=O)[C@H]([C@H](C)CC)NC(=O)[C@@H]2CSSC[C@H](NC(=O)CN)C(=O)N[C@@H](CSSC[C@@H](C(=O)O)NC(=O)[C@H](Cc3ccc(O)cc3)NC1=O)C(=O)N[C@@H](CO)C(=O)N[C@@H](Cc1cnc[nH]1)C(=O)N1CCC[C@H]1C(=O)N1CCC[C@H]1C(=O)N2`, the figure is 56.5%; as for `CCC[C@@H]1NC(=O)[C@H](Cc2c[nH]c3ccccc23)NC(=O)[C@H]([C@H](C)CC)NC(=O)[C@@H]2CSSC[C@H](NC(=O)CN)C(=O)N[C@@H](CSSC[C@@H](C(=O)O)NC(=O)[C@H](Cc3ccc(O)cc3)NC1=O)C(=O)N[C@@H](CO)C(=O)N[C@@H](Cc1cnc[nH]1)C(=O)N1CCC[C@H]1C(=O)N[C@@H](CC)C(=O)N2`, 47.5%.

Usually inhibition stands for the change of the read-out against control, counted positive when it falls.
